Data on seven molecules can be found in publication PMC3057471 (Biochemistry, 2011).

Experiment [1] has as its target Lethocerus troponin C, F1 isoform (Lethocerus). The experiment can be described thus: other fluorescence titration.
The nature of experiment [2]: Ca^2+ association constants of chromophoric chelators. In kind it is binding. Particulars: 20 °C, 20 mM Tris-HCl pH 6.8, 100 mM NaCl.
In experiment [3] the target is T1, F1 TnC (Lethocerus indicus, UniProt Q868D4).
T1 sequence (Q868D4 1-158): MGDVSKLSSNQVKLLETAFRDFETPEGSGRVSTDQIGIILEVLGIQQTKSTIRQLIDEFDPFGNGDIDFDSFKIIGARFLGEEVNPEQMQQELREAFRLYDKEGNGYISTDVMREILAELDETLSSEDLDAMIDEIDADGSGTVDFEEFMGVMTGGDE
Conditions: C lobe of F1 TnC, essentially Ca^2+ independent; cited from earlier work.

Experiment [4] has as its target T1, F1 TnC. The experiment can be described thus: TnH peptide binding to F1 TnC by competition with melittin. Particulars: 20 °C, 20 mM Tris-HCl pH 6.8, 100 mM NaCl. In outline: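 Competition assay: mixtures of melittin and F1 TnC were titrated with synthetic test peptides (TnH fragments; >95% HPLC, sequences MALDI-verified). Displacement was followed by melittin Trp fluorescence (excitation 280 nm, emission 290–400 nm). Conditions were 20 °C, 20 mM Tris-HCl pH 6.8, 100 mM NaCl, with 1 mM Ca2+, 5 mM Mg2+, or both.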

The target in experiment [5] is T2, F2 TnC (Lethocerus indicus, UniProt Q868D3).
T2 sequence (Q868D3 1-158): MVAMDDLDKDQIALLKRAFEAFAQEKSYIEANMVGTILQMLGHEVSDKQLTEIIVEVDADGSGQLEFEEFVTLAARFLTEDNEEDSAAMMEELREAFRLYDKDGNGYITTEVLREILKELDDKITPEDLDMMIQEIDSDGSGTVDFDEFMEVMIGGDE
As to the kind of experiment: TnH peptide binding to F2 TnC by competition with melittin. Particulars: 20 °C, 20 mM Tris-HCl pH 6.8, 100 mM NaCl. In outline: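 Recombinant F2 TnC was expressed in E. coli BL21(DE3), purified on Ni-NTA, His-tag cleaved with TEV, then purified by gel filtration. Melittin (0.33 μM) plus F2 TnC (1.4 μM with 1 mM Ca2+) was titrated with synthetic test peptides (TnH fragments). Binding was read by melittin Trp fluorescence (excitation 280 nm, emission 290–400 nm) at 20 °C, pH 6.8 Tris/100 mM NaCl; Mg2+ was 5 mM.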

Experiment [6] deals with Lethocerus troponin C, F2 isoform (Lethocerus). The experiment can be described thus: other fluorescence titration.
The mark [7] stands for this setting: 1 mM Ca^2+ and 5 mM Mg^2+, competition with melittin.
Where [8] appears, read: 5 mM Mg^2+, competition with melittin.

Several values for one entry are separate records, joined by “and”; a condition that tells them apart may be missing. Identical values can stand only once. Where no end group is shown, it is not given here.

A word on the Kd: it is the equilibrium constant for the complex coming apart. On to “TnH(126−159) peptide of Lethocerus troponin H”, for which the Kd in experiment [1] is 12200 nM and 3700 nM and 9100 nM.
`O=C(O)CN(CC(=O)O)c1ccccc1OCCOc1cc([N+](=O)[O-])ccc1N(CC(=O)O)CC(=O)O` [5-nitro BAPTA]: the “Equilibrium association constant for Ca^2+ (KCa)” value in experiment [2] is “(4.1 ± 0.3) × 10^4 M^−1”.
For the molecule “YDLNSQVNDLRGKFVKPTLKKVSKYENKFAKLQKK [TnH(126−159)]”, the “Equilibrium dissociation constant range for F1 TnC” value in experiment [3] is “in the micromolar range”. The Kd in experiment [4] (1 mM Ca^2+) came out at 3700 ± 1100 nM; in experiment [4] (5 mM Mg^2+), 9100 ± 3200 nM; in experiment [4] (metal: none (0.2 mM EGTA)), 12200 ± 3400 nM; in experiment [5] (setting [7]), 3500 ± 800 nM; in experiment [5] (1 mM Ca^2+, competition with melittin 0.33 μM, F2 TnC 1.4 μM) it was 3100 ± 800 nM; in experiment [5] (setting [8]), 13500 ± 3500 nM.
Regarding “YKAKKAKKGFMTPERKKKLRLLLRKKAAEELKK [TnH(30−61)]”, the “Equilibrium dissociation constant range for F1 TnC” value in experiment [3] is given as “in the nanomolar range”. Further, the Kd was found to be 1.3 ± 0.4 nM in experiment [4] (1 mM Ca^2+ and 5 mM Mg^2+); 0.9 ± 0.2 nM in experiment [4] (1 mM Ca^2+); 2.2 ± 0.4 nM in experiment [4] (5 mM Mg^2+); 1.9 ± 0.6 nM in experiment [4] (metal: none (0.2 mM EGTA)); 7.8 ± 0.15 nM in experiment [5] (1 mM Ca^2+ (holo), competition with melittin 0.33 μM, F2 TnC 1.4 μM); 6.7 ± 0.9 nM in experiment [5] (setting [7]). The Kd in experiment [5] (setting [8]) is 38.5 ± 5.2 nM.
In the case of `O=C(O)CN(CC(=O)O)c1ccc(Br)cc1OCCOc1cc(Br)ccc1N(CC(=O)O)CC(=O)O` [5,5′-dibromo BAPTA], in experiment [2], the “Equilibrium association constant for Ca^2+ (KCa)” value is reported as “(6.3 ± 0.5) × 10^5 M^−1”.
For “TnH(30−61) peptide of Lethocerus troponin H”, the Kd in experiment [1] is 1.3 nM and 1.9 nM and 2.2 nM.
For the molecule “Melittin from honey bee venom (from UniProt P01501 44-70) (peptide)”, the Kd in experiment [1] was 41 nM and 8.3 nM and 32 nM; in experiment [6], 840 nM and 190 nM and 770 nM.
